Screens deposited in PubChem BioAssay by several laboratories.
FLuc act counter: affects firefly luciferase, flagging false hits in luciferase stimulation screens. activation factor at 10 µM. 200,000 tested, under 10 active. P08659. ATPlite luciferase biochemical, luminescence, 10 min; 0 = ATP-free wells, 1 = DMSO control;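 active = luciferase activation factor, scaled between plate controls, of at least 2 with compound at 10 µM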
Target sequence (P08659 whole entry, looked up): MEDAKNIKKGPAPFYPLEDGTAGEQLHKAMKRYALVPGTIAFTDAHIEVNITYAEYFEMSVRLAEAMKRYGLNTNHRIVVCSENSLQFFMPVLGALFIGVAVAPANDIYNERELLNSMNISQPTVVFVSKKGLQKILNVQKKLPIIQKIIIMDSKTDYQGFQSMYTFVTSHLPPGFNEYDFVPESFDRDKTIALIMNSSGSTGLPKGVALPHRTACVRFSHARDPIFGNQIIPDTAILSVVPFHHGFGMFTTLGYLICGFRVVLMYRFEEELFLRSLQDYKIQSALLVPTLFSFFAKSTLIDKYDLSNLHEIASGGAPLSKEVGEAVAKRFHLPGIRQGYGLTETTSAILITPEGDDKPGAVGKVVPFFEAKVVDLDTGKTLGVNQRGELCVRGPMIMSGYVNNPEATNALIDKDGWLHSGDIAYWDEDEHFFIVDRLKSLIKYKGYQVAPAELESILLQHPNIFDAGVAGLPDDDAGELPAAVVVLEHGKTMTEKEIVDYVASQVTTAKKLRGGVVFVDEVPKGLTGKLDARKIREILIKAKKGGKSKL
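Assay system: Luciferase/luciferin detection reagent, cell-free biochemical luciferase assay / Also added: ATP substrate / Schedule: 10 min at ambient temperature / Measured by: luminescence measurement of luciferase light output / Benchmarks: low control with PBS replacing ATP, high control enzyme plus ATP without compound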
STAT1 activator: activators of IFN-gamma induced STAT1 signaling; 200,000 tested, 2.6% active; NIH 3T3 STAT1-luciferase reporter, luminescence; 100% = IFN-gamma alone, no compound; activation (% of control), % at 5.5 µM;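 active = activation above the screen-wide mean activation plus 3 SD, cut at about 130% in these data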;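 note: raw ratio to IFN-gamma control signal so 100% means no change and 0% no light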
APP 5'UTR act: activates APP 5'UTR luciferase reporter. SH-SY5Y APP 5'UTR luciferase reporter, luminescence; zero percent = DMSO vehicle wells. activation, % at 2 µM. 190,000 tested, 1% active. AID 1276;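 active = activation above a set limit, based on mean plus 3 SD of controls, cut at about 140% in these data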
FLuc inhib CS: Photinus pyralis luciferase inhibition counter-screen; 200,000 tested, 1.5% active; ATPLite firefly luciferase biochemical luminescence, 10 min; inhibition, % at 10 µM; AID 1006;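 active = inhibition above about 50% when tested at 10 µM, limit read from the data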
APP transl inh: APP translation inhibition | SH-SY5Y APP 5'UTR-luciferase reporter, luminescence | inhibition, % at 2 µM | 190,000 tested, 0.82% active | AID 1285;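 active = inhibition above a set limit, derived from the sample mean plus 3 SD, cut at about 45% in these data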
NF-kB expr up: NF-kB expression increase, human neuronal cells. NF-kB reporter expression; hits give high values. fold change at 12.5 µM. 190,000 tested, 1.6% active; in the data active = fold change above about 3.3
The depositor's hits bear a star; . = no result given. This is a sample that favours compounds with a hit; in the whole collection about 4.8% have one here.

SMILES	FLuc act counter	STAT1 activator	APP 5'UTR act	FLuc inhib CS	APP transl inh	NF-kB expr up
COc1cc2c(cc1OC)CN(c1nc(-c3cccnc3)nc3ccccc13)CC2	1	84	7	0	-7	0.43
COc1ccccc1Oc1ncnc2c1oc1ccccc12	1	107	-16	0	16	1.1
C=CCn1c(SCC(=O)Nc2ncc(Cc3ccc(Br)cc3)s2)nnc1-c1ccncc1	1	98	-6	-1	6	1.3
CCOC(=O)NN1C(=O)c2ccccc2NC1c1ccc(OC)c(OC)c1 (configuration not stated)	1.1	103	4	-6	-4	1.3
Cc1cccc(-c2nc3cc(NC(=O)C4CCCO4)ccc3o2)c1 (configuration not stated)	0.2	130*	138*	83*	-138	4.7*
Cc1ccccc1OCC(=O)Nc1nc2ccccc2[nH]1	0.2	136*	114	84*	-114	2.1
CCOC(=O)CSC1=C(C#N)C(c2ccc(C)s2)CC(=O)N1 (configuration not stated)	1	98	-91	-4	91*	1.5
CN(C(=O)C1CCOC1)c1nnc(-c2ccccn2)s1 (configuration not stated)	1	132*	13	5	-13	1.9
N/C(=N\OC(=O)c1cccc(Cl)c1)c1ccccn1	0.1	77	166*	91*	-166	5.3*
Cc1cccc(-n2ncc3c(N4CCOCC4)ncnc32)c1	0.1	91	67	94*	-67	1.6
Fc1ccc(Nc2ccnc(Nc3ccc(F)cc3)n2)cc1	0.9	137*	77	5	-77	2.9
COC(=O)c1ccc(-c2nc(-c3ccc(Br)o3)no2)cc1	0.9	108	4	9	-4	2.2
Cc1onc(-c2c(F)cccc2Cl)c1C(=O)N1CCOC12CCCCC2	1.1	100	41	-5	-41	1.1
O=C(Nc1cccc(-c2cn3cccnc3n2)c1)c1ccc2c(c1)OCO2	0.9	100	16	13	-16	0.58
O=C(Nc1ccc(-c2noc(CCc3ccccc3)n2)cc1)c1ccco1	0.6	136*	173*	40	-173	3.9*
Cc1ccc(NC(=O)CN(C)C(=O)COc2c(Cl)cc(Cl)c3ccc(C)nc23)cc1	1	88	3	-1	-3	0.87
COc1ccc2c(c1)CC/C(=C/c1ccco1)C2=O	0.2	133*	181*	81*	-181	8.1*
O=C1C(=O)c2ccc(-c3ccccc3)cc2-c2ccccc21	1	94	10	-5	-10	0.87
O=C(c1ccc2ccccc2c1)N1CCN(c2ccc(O)cc2)CC1	1.1	99	21	-5	-21	4.1*
O=C(CSc1cccc[n+]1[O-])c1cc(Cl)ccc1Cl	1	108	-27	-4	27	7*
Cc1cc(OC(=O)c2ccc(S(=O)(=O)N3CCOCC3)cc2)c([N+](=O)[O-])c(=O)[nH]1	1.1	99	-11	-11	11	1.8
O=[N+]([O-])c1cccnc1N1CCN(c2ccccc2F)CC1	1	114	-13	0	13	1.5
COc1cc(/C=N/NC(N)=S)cc(Br)c1OCc1ccccc1F	1	129*	20	-1	-20	1.6
COc1ccccc1C1CC(c2ccccc2)=NN1C(=S)Nc1ccccc1 (configuration not stated)	1	94	10	-4	-10	1.1
CCCCN1CCc2c([nH]c3ccc(C)cc23)C1=O	1	151*	123	4	-123	3.2
SMILES	FLuc act counter	STAT1 activator	APP 5'UTR act	FLuc inhib CS	APP transl inh	NF-kB expr up
COc1ccc(NCc2ccc([N+](=O)[O-])s2)cc1	1	98	-49	-2	49*	1.2
COCCCN=C1NN=C(c2cc(C)n(Cc3ccco3)c2C)CS1	0.3	123	-94	70*	94*	1.8
CCC(C)(C)C1CCC(=NNC(=O)c2ccoc2C)CC1 (configuration not stated)	1	126	144*	-4	-144	1.7
COc1ccccc1-c1cc(N)n[nH]1	1	108	8	1	-8	1.1
O=C(O)c1ccc(Nc2cnc3ccccc3n2)cc1	1	131*	5	4	-5	1.9
CCOc1ccc(NC(=O)c2cnsn2)cc1	0.4	122	153*	61*	-153	3.5*
Cc1ccc(/C=N/N2CCN(c3ccccn3)CC2)cc1	1	142*	-2	4	2	2.2
Cc1ccccc1OCCc1c(C)[nH]c(=S)[nH]c1=O	1	94	-92	-4	92*	1.4
COc1ccc(C(=O)/C=C/C(=O)N(CC(=O)NC2CCCCC2)Cc2ccc(F)cc2)c(O)c1	1	94	-78	4	78*	1.7
Cc1ccc2oc(-c3cccc(NC(=O)C4CCCO4)c3)nc2c1 (configuration not stated)	0.7	140*	56	30	-56	4*
COc1ccc(-c2cc(COc3ccccc3)on2)cc1	0.9	140*	25	6	-25	2.2
O=C1c2ccccc2C(=O)C1c1ccnc2ccccc12	0.1	61	146*	91*	-146	.
CCCCc1c(C)nc2ccc(C(=O)OCC)cc2c1Cl	1.1	106	11	-5	-11	1.3
CC1CCC/C(=N/Nc2ccc([N+](=O)[O-])cc2[N+](=O)[O-])C1 (configuration not stated)	1	96	-79	1	79*	1.2
Cc1cccc(NC(=S)NNC(=O)c2csc3c2CCCC3)c1	0.4	115	92	57*	-92	1.9
COc1nc(-c2ccccc2)c2c(c1C#N)CC(C)(C)OC2	1	100	6	-3	-6	1.2
CSCCC(NC(=O)c1cccc([N+](=O)[O-])c1)c1nc2ccccc2[nH]1 (configuration not stated)	1.1	97	0	-9	0	0.67
O=S(=O)(c1cccc(F)c1)N1CCN(C(=S)NCc2ccccc2)CC1	1	95	15	-2	-15	0.77
COc1cccc(NC(=S)NN=C2CCCCCC2)c1	0.8	104	25	24	-25	3.3*
CCOC(=O)CN1C(=O)CSc2ccccc21	1	101	-5	-3	5	0.93
CN(CCc1ccccn1)Cc1ccc(Cl)cc1Cl	1	102	12	-4	-12	1.3
C#CCNC(=O)C1=C[C@@H](c2ccc(Br)cc2)C[C@@H](OCCCCO)O1	1	100	-6	-3	6	1.3
CCOc1ccc(NC(=O)c2cnccn2)cc1	0.3	126	150*	72*	-150	3.3
Cc1ccc2nc(-c3ccc(NC(=O)CSc4nccc(=O)[nH]4)cc3)sc2c1	0.6	134*	144*	38	-144	1.9
Cc1ccc(-c2csc3nc(SCC(N)=O)n(Cc4ccccc4)c(=O)c23)cc1	1.1	97	17	-7	-18	0.41
O=C(Nc1ccc2nsnc2c1)c1cccs1	0.9	107	5	7	-5	1.2
COC(=O)c1ccc(OCC(O)CN2C(=O)c3ccccc3S2(=O)=O)cc1 (configuration not stated)	1	95	2	1	-2	1.1
COc1ccc2cc3c(N)c(C(=O)NCc4ccco4)sc3nc2c1	0.9	137*	51	14	-50	1.1
